The record followed here is ChEMBL document CHEMBL3808291, “Bifunctional Peptide-Based Opioid Agonist-Nociceptin Antagonist Ligands for Dual Treatment of Acute and Neuropathic Pain” (J Med Chem, 2016).

Data set [1] has as its system Mus musculus. The data set can be described thus: Antiallodynic activity in albino Swiss CD1 IGS mouse model of streptozocin-induced type1 diabetic neuropathic pain assessed as increase in mechanical threshold for paw withdrawal at 0.005 nmol, it administered on day 10 after STZ injection measured at 180 mins post dose by Von Frey test. The format is functional, organism-based. The procedure, abridged: (§1)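 Male CD-1 mice (30–35 g). CCI: sciatic constriction injury, tested on days 7–16 after surgery. STZ diabetes: single ip streptozocin 200 mg/kg; mice with glucose >300 mg/dL included, tested on day 10. Drug in water for injection, given it (5 µL, L5–L6 lumbar puncture) to conscious mice. von Frey (cutoff 6 g) or cold plate (2 °C, 30 s cutoff, paw lift) at 30, 90, 180 min; 6–8 mice/group.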

Data set [2] concerns Mus musculus. The data set is described as follows: Antihyperalgesic activity in intrathecally dosed albino Swiss CD1 IGS mouse model of chronic constriction injury-induced neuropathic pain assessed as increase in paw withdrawal latency administered on day 7 to 16 after CCI surgery measured 30 mins post dose by cold plate test. The format is functional. The gist of the method: (§2)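 Male Albino Swiss CD-1 mice (30–35 g), sciatic chronic constriction injury under chloral hydrate; tested days 7–16 post-surgery. Compound in water for injection, 5 µL intrathecal by lumbar puncture L5–L6 in awake mice.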

Data set [3] concerns Mus musculus. The data set can be described thus: Antiallodynic activity in albino Swiss CD1 IGS mouse model of streptozocin-induced type1 diabetic neuropathic pain assessed as increase in mechanical threshold for paw withdrawal at 0.005 nmol, it administered on day 10 after STZ injection measured at 30 mins post dose by Von Frey test. The data set is classed as functional, organism-based. The gist of the method:
as §1

In data set [4] the test system is Mus musculus. The data set is described as follows: Antiallodynic activity in intrathecally dosed albino Swiss CD1 IGS mouse model of chronic constriction injury-induced neuropathic pain assessed as increase in mechanical threshold for paw withdrawal administered on day 7 to 16 after CCI surgery measured 30 mins post dose by Von Frey test. The data set is classed as functional. The procedure, abridged: as §2

Data set [5] deals with Mus musculus. The data set is described as follows: Antihyperalgesic activity in albino Swiss CD1 IGS mouse model of streptozocin-induced type1 diabetic neuropathic pain assessed as increase in paw withdrawal latency at 0.005 nmol, it administered on day 10 after STZ injection measured at 180 mins post dose by […]. The data set is classed as functional, organism-based. The procedure, abridged:
as §1

Data set [6] relates to Mus musculus. The data set can be described thus: Neurotoxicity in intrathecally dosed albino Swiss CD1 IGS mouse assessed as motor impairment measured after 15 to 120 mins post dose by rotarod test. The format is toxicity, organism-based. As to conditions: in vivo, icv_or_intrathecal. The gist of the method:
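Intrathecal dosing (water for injection, 5 µL) to male CD-1 mice. After three training sessions, mice placed on accelerating rod (2 to 40 rpm over 300 s cutoff); tested 15 and 120 min after injection.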
Background: Falling from the rotarod earlier than controls is read as motor impairment.

In data set [7] the test system is Mus musculus. The data set can be described thus: Antinociceptive activity in C57BL6 mouse model of acute pain assessed as increase in withdrawal latency from radiant heat source at 390 nmol/kg, iv measured after 15 to 30 mins by tail flick assay. The format is functional, organism-based. The procedure, abridged: (§3)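 Male C57BL6 mice (20–25 g); compound or saline given iv into tail vein (po also tested). Radiant heat on ventral tail, latency to withdrawal/shaking recorded at baseline and 5, 15, 30, 60, 120 min (later points also reported); normalized as %MPE; 8–10 mice per group.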
On the technique in general: In hot-plate and tail-flick tests a longer latency is read as antinociception.

Data set [8] relates to Mus musculus. The data set can be described thus: Antinociceptive activity in C57BL6 mouse model of acute pain assessed as increase in withdrawal latency from radiant heat source at 390 nmol/kg, iv measured after 60 mins by tail flick assay. The format is functional, organism-based. The gist of the method: as §3
For data set [9], the system named is Mus musculus. The data set is described as follows: Antiallodynic activity in albino Swiss CD1 IGS mouse model of chronic constriction injury-induced neuropathic pain assessed as increase in mechanical threshold for paw withdrawal at >10 ug, it administered on day 7 to 16 after CCI surgery measured 30 mins post dose by Von Frey test relative to control. The format is functional.

Data set [10] relates to Mus musculus. The data set is described as follows: Antihyperalgesic activity in albino Swiss CD1 IGS mouse model of chronic constriction injury-induced neuropathic pain assessed as increase in paw withdrawal latency at >10 ug, it administered on day 7 to 16 after CCI surgery measured 30 mins post dose by cold plate test relative to control. The format is functional.
Data set [11] deals with Mus musculus. The data set is described as follows: Antihyperalgesic activity in albino Swiss CD1 IGS mouse model of chronic constriction injury-induced neuropathic pain assessed as increase in paw withdrawal latency at 10 ug, it administered on day 7 to 16 after CCI surgery measured 30 mins post dose by cold plate test relative to control. The data set is classed as functional.

Data set [12] concerns Mus musculus. The data set is described as follows: Antinociceptive activity in C57BL6 mouse model of acute pain assessed as increase in withdrawal latency from radiant heat source at >10 ug, iv measured after 5 to 120 mins by tail flick assay relative to control. The data set is classed as functional.
Data set [13] concerns Mus musculus. The data set is described as follows: Antinociceptive activity in iv dosed C57BL6 mouse model of acute pain assessed as increase in withdrawal latency from radiant heat source measured after 5 to 120 mins by tail flick assay. The format is functional, organism-based. The procedure, abridged: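 Male C57BL6 mice (20–25 g), restrained; compound or saline control injected intravenously into tail vein. Radiant heat light beam applied to ventral tail; latency to withdrawal or tail shake recorded at baseline and 5, 15, 30, 60, 120 min post-injection. Latencies normalized as %MPE (mean ± SEM); groups of 8–10 mice.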

Data set [14] deals with Mus musculus. The data set is described as follows: Antiallodynic activity in albino Swiss CD1 IGS mouse model of chronic constriction injury-induced neuropathic pain assessed as increase in mechanical threshold for paw withdrawal at 10 ug, it administered on day 7 to 16 after CCI surgery measured 30 mins post dose by Von Frey test relative to control. The format is functional.

In data set [15] the test system is Mus musculus. The data set can be described thus: Antinociceptive activity in C57BL6 mouse model of acute pain assessed as increase in withdrawal latency from radiant heat source at 10 ug, iv measured after 5 to 120 mins by tail flick assay relative to control. The format is functional.
The test system of data set [16] is Mus musculus. The data set is described as follows: Antiallodynic activity in albino Swiss CD1 IGS mouse model of streptozocin-induced type1 diabetic neuropathic pain assessed as increase in mechanical threshold for paw withdrawal at 0.007 nmol, it administered on day 10 after STZ injection measured at 180 mins post dose by Von Frey test. The format is functional, organism-based. The procedure, abridged: (§4)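 Male Albino Swiss CD-1 mice made diabetic by single ip streptozocin 200 mg/kg; glucose >300 mg/dL required; tested day 10. Compound in water for injection, 5 µL intrathecal at L5–L6; von Frey or cold plate (2 °C, 30 s cutoff) at 30, 90, 180 min; 6–8 mice per group.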

Data set [17] relates to Mus musculus. The data set can be described thus: Antihyperalgesic activity in albino Swiss CD1 IGS mouse model of streptozocin-induced type1 diabetic neuropathic pain assessed as increase in paw withdrawal latency at 0.007 nmol, it administered on day 10 after STZ injection measured at 180 mins post dose by […]. The data set is classed as functional, organism-based. The gist of the method:
as §4

Data set [18] concerns Mus musculus. The data set can be described thus: Antiallodynic activity in albino Swiss CD1 IGS mouse model of streptozocin-induced type1 diabetic neuropathic pain assessed as increase in mechanical threshold for paw withdrawal at 0.007 nmol, it administered on day 10 after STZ injection measured at 30 mins post dose by Von Frey test. The format is functional, organism-based. The procedure, abridged:
as §4

Data set [19] concerns the target T1, Nociceptin receptor (Homo sapiens, UniProt P41146). The data set is described as follows: Antagonist activity at human nociceptin receptor expressed in HEK293 cells assessed as inhibition of OFQ/nociceptin-induced suppression of cAMP accumulation up to 20 uM preincubated for 15 mins followed by OFQ/nociceptin addition by luciferase reporter gene assay. The format is functional, cell-based.

Data set [20] has as its target T1, Nociceptin receptor. The data set can be described thus: Agonist activity at human nociceptin receptor expressed in HEK293 cells assessed as inhibition of forskolin-stimulated cAMP production up to 10 uM preincubated for 15 mins followed by forskolin addition measured for 90 mins by luciferase reporter gene assay. The format is functional, cell-based. The procedure, abridged:
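HEK293 cells stably expressing human NOP and GloSensor, in Hepes buffer pH 7.4 with 1 mM d-luciferin, pre-equilibrated 2 h at 25 °C. Compound at various concentrations added 15 min before forskolin (0.5 µM final); luminescence read kinetically for 90 min at 25 °C with 0.5 mM IBMX. At least two experiments in duplicate.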
(In general: Cyclic AMP is a second messenger, typically raised through Gs and lowered through Gi signalling.)

Each structure is given as a SMILES string. Activity calls are given as the source filed them. Numbered stars: 1 amine (or outer) side, 2 acyl side, 3 side chain; on linkers, the order of the positions; unused ones are H or OH. Square brackets hold non-standard residues; d marks the D form. Peptide text beside a SMILES is read from it. X1 = O=C1[C@@H](N[*:1])Cc2ccccc2CN1CCC(=O)[*:2]; Dmt = Cc1cc(O)cc(C)c1C[C@H](N)C(=O)O

T1 sequence (P41146 whole entry): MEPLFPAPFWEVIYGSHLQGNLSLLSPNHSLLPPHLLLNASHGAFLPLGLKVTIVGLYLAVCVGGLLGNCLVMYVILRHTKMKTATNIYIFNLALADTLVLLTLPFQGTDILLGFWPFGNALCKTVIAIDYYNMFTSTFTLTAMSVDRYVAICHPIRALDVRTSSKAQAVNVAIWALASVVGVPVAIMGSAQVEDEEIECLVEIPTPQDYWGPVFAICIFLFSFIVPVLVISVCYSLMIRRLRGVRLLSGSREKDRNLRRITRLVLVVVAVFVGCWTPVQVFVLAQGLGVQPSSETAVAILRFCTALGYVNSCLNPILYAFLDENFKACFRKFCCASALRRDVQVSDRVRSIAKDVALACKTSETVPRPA

For `Cc1cc(O)cc(C)c1C[C@H](NC(=O)[C@H](Cc1ccc(O)cc1)NC(=O)[C@H](CCCNC(=N)N)NC(=O)CCN1Cc2ccccc2C[C@H](NC(=O)[C@@H](CCCNC(=N)N)NC(=O)[C@@H](N)Cc2c(C)cc(O)cc2C)C1=O)C(=O)N[C@@H](CCCNC(=N)N)C(=O)N[C@@H](Cc1c[nH]c2ccccc12)C(=O)N[C@@H](CCCNC(=N)N)C(N)=O` (H-[Dmt][dR][X1]RY[Dmt]RWR-NH2), the result in data set [1] and in [5] was inactive. The ED50 in data set [2] came to 0.005 nmol; in data set [4], 0.0009 nmol. The result in [3] was Active. Moreover, in data set [6], the Activity result is “Non-toxic”.
`CN1CC[C@]23c4c5ccc(O)c4O[C@H]2[C@@H](O)C=C[C@H]3[C@H]1C5` [MORPHINE]: the result in [7] was Active. The ED50 in [2] is 7.46 nmol; in [4], 7 nmol. The outcome in data set [8] was inactive. Further, the MPE is on record as 50% in data set [9]; 50% in [10]; 30.15% in data set [11]; 100% in data set [12]; 36.5% in [14]; 63.8% in data set [15]. Also, in data set [13], the Activity result was “Dose-dependent effect”.
Turning to `CC[C@H](C)[C@H](NC(=O)[C@H](CCCNC(=N)N)NC(=O)[C@H](Cc1ccc(O)cc1)NC(=O)[C@H](Cc1ccc(O)cc1)NC(=O)[C@@H](N)CCCNC(=N)N)C(=O)N[C@@H](CCCCN)C(N)=O`, the result in data set [16], in data set [17] and in data set [20] was inactive. Besides, the outcome in data set [18] was Active. Also, in data set [6], the Activity result is “Non-toxic”. Also, the inhibition result in [19] was “inactive”.
